NRP1-CendR mod: alters CendR peptide binding to human NRP-1 | O14786 | FAM-RPARPAR peptide binding to NRP-1, fluorescence polarization | inhibition, % at 25 µM | actives 0.85% (n = 360,000) | AID 602438;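 active = inhibition or corrected inhibition above about 18%, plus a signal ratio from 0.5 to 1.5, limit read from the data, passing the limit was not always enough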
MT1-MMP act inh: MT1-MMP (human) activation inhibition | P50281 | HT1080 RFP-PRO-GFP cells, GFP/RFP ratio fluorescence, overnight; percent of plate control window, DMSO zero | actives 0.061% (n = 360,000) | AID 651647 | GFP/RFP ratio change, % at 20 µM;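 active = GFP/RFP ratio change of at least 30% with cell ATP level not reduced by more than half and red fluorescence within 50% of control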
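Assay system: RFP-PRO-GFP reporter HT1080 cells; read-out basis: GFP/RFP fluorescence ratio; benchmarks: DMSO wells and RFP-L50D-GFP cells; doses: 20 µM single dose, 1% DMSO; schedule: overnight cell settling, then overnight compound exposure, 37 °C, 5% CO2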
beta cell repl: MIN6 beta-cell proliferation induction | MIN6 cells proliferation, ATPlite luminescence, 48 h; cells starved in 0.2% serum; 100% = growth in 10% serum | actives 0.29% (n = 330,000) | proliferation, % at 10 µM | AID 2380;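 active = compounds whose signal lies at least 3.5 SD above the mean of all wells on their plate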
Myeloid diff MLP: promotes myeloid progenitor differentiation. ER-HoxA9 myeloid progenitors, lysozyme-GFP differentiation, flow cytometry. calls only at 10 µM. actives 1% (n = 360,000). AID 624256;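 active = normalized GFP-positive differentiation at or above the plate's own cutoff, the solvent-only control mean plus 3 SD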;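 note: cells exposed to compound for four days before flow analysis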
DAGLB inh: blocks human DAGLB lipase activity; HEK293T DAGLB membrane lysate, EnzChek fluorogenic substrate; Q8NCG7; actives 0.059% (n = 340,000); inhibition, % at 5.17 µM; in the data active = inhibition above about 34%
SENP1 inh: blocks the human SENP1 SUMO protease catalytic domain; actives 0.21% (n = 360,000); recombinant SENP1 catalytic domain, CyPet-SUMO1-YPet FRET cleavage; inhibition, % at 10 µM; Q9P0U3;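 active = inhibition at least 30% at 10 µM, raw YFP signal under a set limit, fluorescence ratio 0.5 to 1.5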
Target sequence (Q9P0U3 419-644 limits assumed): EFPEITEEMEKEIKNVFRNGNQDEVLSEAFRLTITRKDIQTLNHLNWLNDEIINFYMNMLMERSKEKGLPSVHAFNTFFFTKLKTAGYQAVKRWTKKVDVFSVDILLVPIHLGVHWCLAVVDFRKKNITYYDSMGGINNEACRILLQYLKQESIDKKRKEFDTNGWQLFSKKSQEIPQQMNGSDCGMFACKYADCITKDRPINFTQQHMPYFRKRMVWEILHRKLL
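Controls: no-enzyme wells low, DMSO-plus-enzyme wells high control. Test system: human recombinant His6-tagged SENP1 catalytic domain enzyme. Reagent: SFCypet-SUMO1-SFYpet FRET protein substrate, 25 nM final. Doses: one dose per compound, 10 µM, 0.5% DMSO. Detection: FRET, CFP and YFP emission. Timing: 50 min reaction at room temperature.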
Myeloid diff: compounds promoting myeloid differentiation. shares compounds with Myeloid diff MLP. ER-HoxA9 myeloid progenitors, GFP/Mac1 double-positive flow. calls only. actives 2% (n = 2,300). AID 651706;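 active = share of green or green-and-red cells above 9 and 9% in run 1 or 4 and 3% in run 2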
GFP autofluor: compound fluorescence in myeloid differentiation counter-screen; shares compounds with Myeloid diff MLP; ER-HoxA9 myeloid progenitors, no estrogen, GFP autofluorescence flow cytometry; vehicle wells 0%, positive control 100%; fluorescence response, % (concentration not given with the values); actives 7.4% (n = 2,300); AID 651707;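 active = over 5% cells positive for green fluorescent reporter, or over 2% positive for both it and APC stain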
Hits are given with their value; n = inactive; u = inconclusive; x = no result shown; + = active, no number. Only some compounds are listed: those with a hit (about 2.4% of all), similar ones and a draw of the others.

SMILES | NRP1-CendR mod | MT1-MMP act inh | beta cell repl | Myeloid diff MLP | DAGLB inh | SENP1 inh | Myeloid diff | GFP autofluor
Cc1nn2c(N3CCOCC3)c3c(nc2c1-c1ccccc1)CCCC3 | n | n | n | + | n | n | n | n
COc1cccc(C(=O)Nc2ccc(NC(C)=O)cn2)c1 | n | n | n | n | n | n | n | n
CC(Nc1ccc(Br)cc1)C(=O)Nc1cccc(S(=O)(=O)N2CCOCC2)c1 (stereo unspecified) | n | n | n | n | n | n | x | x
COC(=O)C1CC2=C(CCCC2=O)NC1=O (stereo unspecified) | n | n | x | n | n | n | n | n
COc1cc(C(=O)NC2CCCc3c2cnn3-c2ccccc2F)cc(OC)c1OC (stereo unspecified) | n | n | n | u | n | n | x | x
c1csc(-c2noc(COc3ccc4c(c3)CCCC4)n2)c1 | n | n | n | n | n | n | n | n
CCN1CCc2c(sc(NC(=S)NC(=O)c3ccco3)c2C(N)=O)C1 | n | n | n | n | x | n | n | n
O=S(=O)(Nc1nc2ccccc2nc1NCCO)c1cccc(Cl)c1 | n | n | n | n | n | n | n | n
Cc1nn2c(-n3ccnc3C)c3c(nc2c1-c1ccccc1)CCC3 | n | n | n | n | n | n | x | x
O=C(Cn1cc(C(F)(F)F)cc(Cl)c1=O)NCCc1ccccc1 | n | n | n | n | n | n | x | x
CN(Cc1cc2ccccc2[nH]c1=O)S(=O)(=O)c1ccccc1 | n | n | n | n | n | n | x | x
CCc1nonc1NC(=O)COc1cc(C)c(Cl)c(C)c1 | n | n | n | n | n | n | x | x
CC(Sc1nc2ccccc2c(=O)n1C)C(=O)Nc1ccc2c(c1)OCCO2 (stereo unspecified) | n | n | n | n | n | n | n | n
Cc1ccc(S(=O)(=O)NCC(=O)OCC(=O)N2C(C)CCCC2C)cc1 (stereo unspecified) | n | n | n | n | n | n | x | x
COC(=O)CC1(C(=O)OC)Nc2cc(Cl)c(Cl)cc2S(=O)(=O)N1O (stereo unspecified) | n | n | x | n | n | n | x | x
COc1ccc(NC(=O)c2c(F)cccc2Cl)cc1S(=O)(=O)N1CCOCC1 | n | n | n | n | n | n | x | x
CCCN(CC(=O)Nc1ccccc1C)C(=O)CCCOc1ccc(Br)cc1 | n | n | n | n | n | n | x | x
COCCOC(=O)c1[nH]c2c(c1C)C(=O)CC(c1cc(OC)c(OC)c(OC)c1)C2 (stereo unspecified) | n | n | n | n | n | n | x | x
Cc1ccc(NC(=O)COc2ccccc2[N+](=O)[O-])nc1 | n | n | n | n | n | n | x | x
Cc1cc(C(=O)CN2C(=O)CCC2=O)c(C)n1Cc1ccccc1 | n | n | n | + | n | n | n | n
C/C(Cl)=C/Cn1c(SCC(C)C)nc2c1c(=O)[nH]c(=O)n2C | n | n | n | n | n | n | x | x
COc1ccc(C(=O)Nc2cccc(C(=O)N/N=C/c3ccc(OC)cc3OC)c2)cc1 | n | n | n | n | n | n | n | n
CC(C)(C)NC(=O)CCN(/N=C/c1ccc([N+](=O)[O-])o1)C1=NS(=O)(=O)c2ccccc21 | n | n | x | + | n | n | n | n
Oc1ccc(Br)cc1-c1ccnn1-c1ccccc1 | n | n | n | + | n | n | n | n
CC(=O)Nc1ccc(C2=CC(=O)C[C@H](c3ccc(Cl)cc3)C2)cc1 | n | n | n | n | n | n | + | n
SMILES | NRP1-CendR mod | MT1-MMP act inh | beta cell repl | Myeloid diff MLP | DAGLB inh | SENP1 inh | Myeloid diff | GFP autofluor
O=C(CCCc1cccs1)Nc1nccs1 | n | x | n | n | n | n | x | x
O=C(CN1CCC(NC(=O)Cc2ccccc2)CC1)Nc1cccc2ccccc12 | n | n | n | n | n | n | x | x
COc1cccc(CNC(=O)C2CCCN(c3nc4ccccc4o3)C2)c1 (stereo unspecified) | n | n | n | n | n | n | n | n
CC(C)CN(C(=O)Cn1ccccc1=O)C1CCS(=O)(=O)C1 (stereo unspecified) | n | n | n | n | n | n | x | x
NC(=O)C1CCN(CC(O)COCc2ccccc2Cl)CC1 (stereo unspecified) | n | n | n | n | n | n | x | x
Cc1ccc(Cn2cccc(-c3nc4ccccc4s3)c2=O)cc1 | n | n | n | n | n | n | x | x
O=C(Nc1cccc(C(F)(F)F)c1)C1C2CC3OC(=O)C1C3C2 (stereo unspecified) | n | n | n | + | n | n | n | n
CSc1nnc(-c2ccccc2)c(-c2ccccc2)n1 | n | n | n | n | n | n | x | x
COc1ccc(S(=O)(=O)N(C)[C@H]2C[C@H]3c4cc(N5CCN(C)CC5)ccc4CCN3C(=O)[C@H]2[C@H](C)O)cc1 | n | n | x | n | n | n | x | x
CCOC(=O)C1=C(O)/C(=C/c2cc(OC)c(O)c(OC)c2)SC1=Nc1ccc(OC)cc1 | n | n | x | n | n | n | n | 23
CC(=O)NC1CC2CCCC(C1)N2S(=O)(=O)c1cccc(F)c1 (stereo unspecified) | n | n | n | + | n | n | n | n
O=[N+]([O-])c1ccccc1SN(Cc1ccccc1)c1ccccn1 | n | n | n | n | n | n | n | n
CC(=O)n1cc(C2CC(=O)OC3=C2CC(=O)C(C)(C)C3)c2ccccc21 (stereo unspecified) | n | n | x | n | n | n | x | x
O=C(c1cc(-c2ccccc2Cl)nc2ccccc12)N1CCN(c2ccccn2)CC1 | n | n | n | n | n | n | n | n
O=C(NNC(=O)c1ccc(NC(=O)c2ccccc2)cc1)c1ccc(F)cc1 | n | n | n | n | n | n | x | x
COc1ccc(-c2cc(C(=O)N3CCCCCC3)c3ccccc3n2)c(OC)c1 | n | n | n | + | n | n | n | n
COc1ccc(C2=Nc3ccccc3N(C(=O)c3ccc(C)cc3)C2C(=O)Nc2c(C)cccc2C)cc1 (stereo unspecified) | n | n | x | n | x | n | x | x
COc1ccc2c(c1OC)CN1CCc3cc4c(cc3[C@@H]1[C@@H]2O)OCO4 | 29 | n | n | + | n | n | n | n
CCn1c(/C=C/c2c(C)n(CC)c3ccccc23)nc2ccccc2c1=O | n | n | n | n | n | n | x | x
CC1CCCCC12NC(=O)N(CC(=O)OCC(=O)c1ccc(OC(F)F)cc1OC(F)F)C2=O (stereo unspecified) | n | n | n | n | n | n | x | x
C#CC[N+]1(CC#Cc2ccccc2)CCOCC1 | n | n | n | n | n | n | n | n

Source: PubChem BioAssay
